From ChEMBL document CHEMBL5653631, “A Potent and Selective ULK1 Inhibitor Suppresses Autophagy and Sensitizes Cancer Cells to Nutrient Stress” (iScience, 2018)
Blank lines part the entries; values can stand above or below the compound they belong to.

Assays:
[1] = biological target: Serine/threonine-protein kinase tousled-like 2 (Homo sapiens) (UniProt Q86UE8); assay: Inhibition of human recombinant TLK2 at 500 nM related to control ULK1
[2] = biological target: Tyrosine-protein kinase SYK (Homo sapiens) (UniProt P43405); assay: Inhibition of human recombinant SYK at 500 nM related to control ULK1
[3] = biological target: Insulin-like growth factor 1 receptor (Homo sapiens) (UniProt P08069); assay: Inhibition of human recombinant IGF1R at 15 nM related to control ULK1
Sequence of Insulin-like growth factor 1 receptor (Homo sapiens) (P08069 31-736 limits assumed): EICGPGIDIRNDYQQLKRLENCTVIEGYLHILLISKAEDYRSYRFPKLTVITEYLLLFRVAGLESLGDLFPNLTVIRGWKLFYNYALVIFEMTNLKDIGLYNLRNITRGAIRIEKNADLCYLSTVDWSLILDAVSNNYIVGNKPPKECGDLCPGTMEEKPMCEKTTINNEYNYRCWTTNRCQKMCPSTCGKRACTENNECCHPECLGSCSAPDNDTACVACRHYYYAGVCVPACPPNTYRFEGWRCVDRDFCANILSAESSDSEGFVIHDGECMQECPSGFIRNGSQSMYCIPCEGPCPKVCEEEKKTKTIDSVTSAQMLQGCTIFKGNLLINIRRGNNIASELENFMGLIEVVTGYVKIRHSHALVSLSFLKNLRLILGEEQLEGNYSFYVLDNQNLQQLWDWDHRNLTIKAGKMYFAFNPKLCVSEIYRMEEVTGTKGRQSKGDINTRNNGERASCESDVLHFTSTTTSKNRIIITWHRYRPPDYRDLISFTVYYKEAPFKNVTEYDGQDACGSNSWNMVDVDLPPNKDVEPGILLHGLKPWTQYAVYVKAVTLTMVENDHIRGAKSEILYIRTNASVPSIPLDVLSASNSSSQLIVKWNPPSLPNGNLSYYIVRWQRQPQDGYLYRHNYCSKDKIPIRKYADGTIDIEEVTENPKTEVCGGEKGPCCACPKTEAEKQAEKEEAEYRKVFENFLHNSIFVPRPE
Sequence of Insulin-like growth factor 1 receptor (Homo sapiens) (P08069 741-1367 limits assumed): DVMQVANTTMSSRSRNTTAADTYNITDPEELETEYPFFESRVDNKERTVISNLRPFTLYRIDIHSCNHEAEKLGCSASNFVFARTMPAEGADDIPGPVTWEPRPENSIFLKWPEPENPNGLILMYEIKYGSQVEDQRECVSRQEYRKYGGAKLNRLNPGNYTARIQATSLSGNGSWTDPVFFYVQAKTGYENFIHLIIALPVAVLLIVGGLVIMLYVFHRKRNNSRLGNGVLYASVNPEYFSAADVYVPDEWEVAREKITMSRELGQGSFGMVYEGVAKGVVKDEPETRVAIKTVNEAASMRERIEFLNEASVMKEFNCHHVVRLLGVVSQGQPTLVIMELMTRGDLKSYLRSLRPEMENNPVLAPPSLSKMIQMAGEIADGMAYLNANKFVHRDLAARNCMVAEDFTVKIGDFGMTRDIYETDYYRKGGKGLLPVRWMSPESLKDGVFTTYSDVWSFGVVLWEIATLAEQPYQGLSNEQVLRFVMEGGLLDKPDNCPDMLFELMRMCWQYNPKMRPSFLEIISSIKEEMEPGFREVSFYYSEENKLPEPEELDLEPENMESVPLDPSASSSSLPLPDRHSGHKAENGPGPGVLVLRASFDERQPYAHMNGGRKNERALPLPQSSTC

[4] = biological target: Calcium/calmodulin-dependent protein kinase type 1G (Homo sapiens) (UniProt Q96NX5); assay: Inhibition of human recombinant CaMK1g at 15 nM in presence of ATP by radiometric assay relative to control
Sequence of Calcium/calmodulin-dependent protein kinase type 1G (Homo sapiens) (Q96NX5 whole entry): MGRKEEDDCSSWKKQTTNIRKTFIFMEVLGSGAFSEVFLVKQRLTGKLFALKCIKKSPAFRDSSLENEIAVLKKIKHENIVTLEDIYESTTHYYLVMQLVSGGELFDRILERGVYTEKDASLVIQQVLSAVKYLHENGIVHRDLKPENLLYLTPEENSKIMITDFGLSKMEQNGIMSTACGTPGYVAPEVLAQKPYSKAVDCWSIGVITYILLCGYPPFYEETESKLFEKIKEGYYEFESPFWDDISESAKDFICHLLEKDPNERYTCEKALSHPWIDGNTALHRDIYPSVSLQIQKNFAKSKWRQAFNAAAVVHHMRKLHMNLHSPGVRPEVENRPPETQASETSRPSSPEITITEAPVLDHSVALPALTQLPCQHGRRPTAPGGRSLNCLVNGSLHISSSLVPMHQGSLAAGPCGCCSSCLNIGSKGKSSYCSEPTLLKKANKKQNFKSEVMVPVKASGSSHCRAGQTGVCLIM

[5] = biological target: T1, Tyrosine-protein kinase ITK/TSK (Homo sapiens) (UniProt Q08881); assay: Inhibition of human recombinant ITK at 15 nM in presence of ATP by radiometric assay relative to control
T1 sequence (whole entry): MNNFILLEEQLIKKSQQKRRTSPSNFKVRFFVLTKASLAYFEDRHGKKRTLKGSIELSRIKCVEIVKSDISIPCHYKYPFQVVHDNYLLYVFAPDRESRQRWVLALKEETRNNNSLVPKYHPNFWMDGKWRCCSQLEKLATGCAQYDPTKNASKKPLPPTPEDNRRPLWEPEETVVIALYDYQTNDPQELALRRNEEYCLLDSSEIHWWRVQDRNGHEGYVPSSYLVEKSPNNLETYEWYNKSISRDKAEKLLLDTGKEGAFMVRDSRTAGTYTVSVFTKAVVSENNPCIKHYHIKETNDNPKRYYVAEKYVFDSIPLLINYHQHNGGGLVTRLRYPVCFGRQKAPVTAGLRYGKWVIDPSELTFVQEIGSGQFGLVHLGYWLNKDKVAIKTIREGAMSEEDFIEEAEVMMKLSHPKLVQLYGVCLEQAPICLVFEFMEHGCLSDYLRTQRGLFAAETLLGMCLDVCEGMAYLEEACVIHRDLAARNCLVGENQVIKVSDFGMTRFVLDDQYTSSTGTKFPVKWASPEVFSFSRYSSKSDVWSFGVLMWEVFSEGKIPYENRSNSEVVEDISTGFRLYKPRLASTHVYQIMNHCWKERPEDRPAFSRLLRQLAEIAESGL

[6] = biological target: T2, Mitogen-activated protein kinase kinase kinase 7 (Homo sapiens) (UniProt O43318); assay: Inhibition of human recombinant TAK1 at 15 nM related to control ULK1
T2 sequence (whole entry): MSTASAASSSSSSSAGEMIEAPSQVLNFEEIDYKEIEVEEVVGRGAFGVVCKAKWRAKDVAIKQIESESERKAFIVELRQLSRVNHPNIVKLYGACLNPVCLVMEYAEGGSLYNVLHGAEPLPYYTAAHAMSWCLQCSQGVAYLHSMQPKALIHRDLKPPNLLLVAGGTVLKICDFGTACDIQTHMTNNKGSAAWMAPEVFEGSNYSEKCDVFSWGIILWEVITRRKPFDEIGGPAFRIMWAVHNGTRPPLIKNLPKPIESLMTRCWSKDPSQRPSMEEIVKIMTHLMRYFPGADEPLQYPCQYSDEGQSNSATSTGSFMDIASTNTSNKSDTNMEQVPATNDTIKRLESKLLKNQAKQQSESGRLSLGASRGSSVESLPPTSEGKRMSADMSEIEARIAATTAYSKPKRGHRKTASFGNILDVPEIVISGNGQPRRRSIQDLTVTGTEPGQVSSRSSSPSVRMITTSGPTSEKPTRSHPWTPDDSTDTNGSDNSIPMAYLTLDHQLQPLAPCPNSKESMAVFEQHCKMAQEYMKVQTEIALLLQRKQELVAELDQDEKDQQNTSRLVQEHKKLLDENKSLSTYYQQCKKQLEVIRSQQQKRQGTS

[7] = biological target: 5'-AMP-activated protein kinase catalytic subunit alpha-2 (Homo sapiens) (UniProt P54646); assay: Inhibition of human recombinant AMPKa2 at 40 nM in presence of ATP by radiometric assay relative to control
Sequence of 5'-AMP-activated protein kinase catalytic subunit alpha-2 (Homo sapiens) (P54646 whole entry, looked up): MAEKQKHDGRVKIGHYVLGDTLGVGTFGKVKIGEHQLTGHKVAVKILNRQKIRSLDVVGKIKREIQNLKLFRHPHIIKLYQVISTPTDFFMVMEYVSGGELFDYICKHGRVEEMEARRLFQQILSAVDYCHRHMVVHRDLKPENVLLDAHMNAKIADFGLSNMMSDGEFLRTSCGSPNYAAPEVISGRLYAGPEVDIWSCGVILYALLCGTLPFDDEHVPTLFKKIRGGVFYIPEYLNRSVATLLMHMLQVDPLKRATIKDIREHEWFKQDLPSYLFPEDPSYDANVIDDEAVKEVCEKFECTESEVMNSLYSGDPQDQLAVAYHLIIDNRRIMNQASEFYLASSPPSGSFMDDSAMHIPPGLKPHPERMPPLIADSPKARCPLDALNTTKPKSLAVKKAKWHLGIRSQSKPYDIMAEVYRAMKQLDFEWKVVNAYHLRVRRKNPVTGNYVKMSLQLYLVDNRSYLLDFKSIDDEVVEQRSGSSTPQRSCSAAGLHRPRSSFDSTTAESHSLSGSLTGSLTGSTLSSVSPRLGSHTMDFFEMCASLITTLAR
Procedure, shortened: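 Panel of 327 recombinant human kinases, each assayed in vitro by radiometric activity assay in duplicate at a single inhibitor concentration per compound, chosen with reference to its ULK1 inhibition. Activity remaining was expressed as percent of vehicle control, and percent inhibition was calculated as 100 minus percent activity remaining.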

[8] = biological target: T3, Dual specificity protein kinase TTK (Homo sapiens) (UniProt P33981); assay: Inhibition of human recombinant TTK at 40 nM related to control ULK1
T3 sequence (whole entry): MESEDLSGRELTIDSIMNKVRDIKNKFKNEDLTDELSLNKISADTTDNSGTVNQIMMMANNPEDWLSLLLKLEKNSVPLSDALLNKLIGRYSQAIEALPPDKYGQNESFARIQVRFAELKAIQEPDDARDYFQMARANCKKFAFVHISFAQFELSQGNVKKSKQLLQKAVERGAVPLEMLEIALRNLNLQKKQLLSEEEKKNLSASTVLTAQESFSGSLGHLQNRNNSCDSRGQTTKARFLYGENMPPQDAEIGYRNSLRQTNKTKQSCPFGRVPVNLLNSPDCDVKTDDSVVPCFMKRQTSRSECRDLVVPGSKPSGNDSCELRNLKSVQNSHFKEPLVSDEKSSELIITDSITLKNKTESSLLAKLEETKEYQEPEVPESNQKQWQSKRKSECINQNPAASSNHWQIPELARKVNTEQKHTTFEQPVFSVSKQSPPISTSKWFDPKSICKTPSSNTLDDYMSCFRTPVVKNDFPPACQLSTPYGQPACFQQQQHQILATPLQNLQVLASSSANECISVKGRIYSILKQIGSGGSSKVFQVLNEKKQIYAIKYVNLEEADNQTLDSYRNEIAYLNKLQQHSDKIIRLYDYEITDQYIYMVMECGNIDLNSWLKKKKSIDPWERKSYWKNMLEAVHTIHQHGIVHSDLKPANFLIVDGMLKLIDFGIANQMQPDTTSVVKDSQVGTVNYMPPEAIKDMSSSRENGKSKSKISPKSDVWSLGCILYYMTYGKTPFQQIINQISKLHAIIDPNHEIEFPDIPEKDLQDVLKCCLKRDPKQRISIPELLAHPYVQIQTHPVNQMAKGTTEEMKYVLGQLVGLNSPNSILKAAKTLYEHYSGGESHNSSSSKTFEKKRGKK

[9] = biological target: T4, Testis-specific serine/threonine-protein kinase 4 (Homo sapiens) (UniProt Q6SA08); assay: Inhibition of human recombinant TSSK4 at 40 nM related to control ULK1
T4 sequence (whole entry): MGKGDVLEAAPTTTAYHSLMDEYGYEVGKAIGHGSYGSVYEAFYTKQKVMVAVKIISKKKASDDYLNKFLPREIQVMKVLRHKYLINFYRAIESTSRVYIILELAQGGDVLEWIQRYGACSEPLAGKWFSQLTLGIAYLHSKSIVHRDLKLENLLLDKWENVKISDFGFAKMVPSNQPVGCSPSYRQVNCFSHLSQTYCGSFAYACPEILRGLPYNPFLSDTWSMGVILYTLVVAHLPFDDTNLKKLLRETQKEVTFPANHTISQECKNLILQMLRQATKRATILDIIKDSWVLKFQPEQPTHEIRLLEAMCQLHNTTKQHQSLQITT

Sequence of Serine/threonine-protein kinase tousled-like 2 (Homo sapiens) (Q86UE8 whole entry, looked up): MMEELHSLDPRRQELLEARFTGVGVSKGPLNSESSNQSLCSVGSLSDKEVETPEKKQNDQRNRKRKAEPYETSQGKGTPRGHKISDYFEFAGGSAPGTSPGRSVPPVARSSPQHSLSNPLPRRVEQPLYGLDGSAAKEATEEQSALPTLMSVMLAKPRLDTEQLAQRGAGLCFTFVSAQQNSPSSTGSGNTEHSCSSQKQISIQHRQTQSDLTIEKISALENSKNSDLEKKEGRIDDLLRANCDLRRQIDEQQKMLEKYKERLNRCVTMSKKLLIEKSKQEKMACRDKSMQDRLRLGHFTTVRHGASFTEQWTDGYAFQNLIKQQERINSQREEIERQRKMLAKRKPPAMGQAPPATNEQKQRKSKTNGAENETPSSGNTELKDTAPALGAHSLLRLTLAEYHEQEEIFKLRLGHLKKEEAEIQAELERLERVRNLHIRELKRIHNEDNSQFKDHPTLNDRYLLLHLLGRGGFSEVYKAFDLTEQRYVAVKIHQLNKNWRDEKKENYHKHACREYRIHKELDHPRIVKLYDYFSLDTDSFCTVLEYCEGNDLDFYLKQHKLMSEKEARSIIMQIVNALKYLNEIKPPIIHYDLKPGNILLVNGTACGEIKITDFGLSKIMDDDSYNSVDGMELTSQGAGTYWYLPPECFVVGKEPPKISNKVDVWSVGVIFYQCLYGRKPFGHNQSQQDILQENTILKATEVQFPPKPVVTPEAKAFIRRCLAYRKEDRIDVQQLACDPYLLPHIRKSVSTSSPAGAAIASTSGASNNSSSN

fold change (FC) [1]: 0 | fold change (FC) [2]: 0
SMILES: CNC(=O)c1ccccc1Oc1nc(Nc2cc(OC)c(OC)c(OC)c2)ncc1Br

fold change (FC) [3]: 0 | inhibition [4]: 0% | inhibition [5]: 4% | fold change (FC) [6]: 0.01
SMILES: CC(C)[C@H](NC(=O)c1cc(-c2cnn3cc(-c4ccc(OCCN5CCCCC5)cc4)cnc23)cs1)C(F)(F)F

inhibition [7]: 7% | fold change (FC) [8]: 0.45 | fold change (FC) [9]: 0
SMILES: O=C(N[C@@H](C1CC1)C(F)(F)F)c1cc(-c2cnn3cc(-c4ccc(F)cc4)cnc23)cs1
